Reference: ChEMBL document CHEMBL2146399, “Anti-androgen receptor activity of apoptotic CK2 inhibitor CX4945 in human prostate cancer LNCap cells” (Bioorg Med Chem Lett, 2012)
Activity calls are given as the source filed them. The calls are words filed in the database; no cut-off is given here.

Columns and labels:
[1] = Cytotoxicity against human RWPE1 cells assessed as cell viability at 10 uM after 3 days by CCK8 method; assay type: cell-based, RWPE-1; details: read-out: Activity
How it was run: (§1)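 Normal prostate RWPE-1 cells kept in keratinocyte serum-free medium with 0.05 mg/ml bovine pituitary extract and 5 ng/ml recombinant human EGF. Cells seeded at 1 10^4 per well, cultured 24 h, then treated 1–3 days. Viability measured by CCK-8 in triplicate.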

[2] = test system: LNCaP; assay: Antiapoptotic activity against human LNCAP cells assessed as cell survival at 10 uM after 1 day by CCK8 method; assay type: functional; details: 24 h, read-out: Activity
[3] = test system: LNCaP; assay: Induction of apoptosis in human LNCAP cells at 30 uM after 72 hrs by AnnexinV staining based fluorescent microscopy; assay type: functional, cell-based
How it was run: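 LNCaP cells (5 10^4) plated on coverslips coated with 1% gelatin and treated 72 h. Annexin V kit staining, fixation in 2% formaldehyde, nuclei counterstained with 10 µg/ml DAPI. Annexin V-positive cells counted by fluorescence microscopy.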

[4] = test system: LNCaP; assay: Cytotoxicity against human LNCAP cells assessed as cell viability after 4 days by CCK8 method; assay type: functional, cell-based; details: 96 h
How it was run: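 LNCaP cells grown in RPMI1640 with 10% FBS plus penicillin/streptomycin at 37 °C, 5% CO2. Cells seeded at 3 10^3 per well, cultured 24 h, then exposed to compound for 4 days. Viability read by CCK-8 absorbance, in triplicate.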

[5] = test system: LNCaP; assay: Downregulation of CK2alpha expression in human LNCAP cells assessed as reduction of cytosolic protein level at 10 uM after 12 to 24 hrs by Western blot analysis; assay type: functional, cell-based
How it was run: (§2)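 Western blot: cells homogenized and spun at 10,000 g for 15 min. Supernatant kept as cytoplasmic fraction; nuclear proteins extracted with a kit. Denatured proteins run on gels, transferred to PVDF, probed with specific antibodies, and detected by enhanced chemiluminescence.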

[6] = Cytotoxicity against human RWPE1 cells assessed as cell viability after 1 to 3 days by CCK8 method; assay type: cell-based; details: rwpe-1; how it was run: as §1
[7] = test system: LNCaP; assay: Downregulation of CK2alpha expression in human LNCAP cells assessed as reduction of nuclear protein level at 10 uM after 12 to 24 hrs by Western blot analysis; assay type: functional, cell-based; how it was run: as §2
[8] = test system: LNCaP; assay: Cytotoxicity against human LNCAP cells assessed as cell viability at 10 uM by CCK8 method; assay type: functional, cell-based; details: TDE = time-dependent effect
[9] = test system: LNCaP; assay: Cytotoxicity against human LNCAP cells assessed as cell viability at 1 to 10 uM after 1 day by luciferase assay; assay type: cell-based; details: 24 h, in the assay text read “by CCK-8 assay” for “by luciferase assay”
How it was run: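 LNCaP cells lentivirally transduced with an AR luciferase reporter and selected with 30 µg/ml puromycin. Cells at 4 10^4 per well, kept 1 day in 10% stripped FBS, then treated 1 day in 0.1% stripped FBS with or without 0.1 µM DHT. Luciferase measured for AR activation and CCK-8 for viability; Student's t-test.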

[10] = test system: LNCaP; assay: Induction of apoptosis in human LNCAP cells assessed as increase in caspase3 activation at >10 uM after 1 to 2 days; assay type: functional, cell-based
How it was run: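 LNCaP cells seeded at 1 10^4 per well, cultured 24 h, then treated 1 or 2 days. Caspase-3 activity read with a commercial caspase-3 kit in triplicate. Significance by Student's t-test, P < 0.05.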

[11] = test system: LNCaP; assay: Inhibition of Akt phosphorylation in human LNCAP cells at 0.1 to 30 uM after 30 mins by Western blot analysis; assay type: cell-based; how it was run: as §2
[12] = test system: LNCaP; assay: Downregulation of survivin expression in human LNCAP cells at 0.1 to 30 uM after 24 hrs by Western blot analysis; assay type: functional, cell-based; how it was run: as §2

SMILES | viability at 72 h, 10 µM [1] | viability at 10 µM [2] | Activity [3] | IC50 [4] | Activity [5] | Activity [6] | Activity [7] | Activity [8] | Activity [9] | Activity [10] | inhibition [11] | Activity [12]
O=C(O)c1ccc2c(c1)nc(Nc1cccc(Cl)c1)c1ccncc12 [SILMITASERTIB] | 94% | 72% | Active | 4.59 µM | Active | Non-toxic | Active | tde | Non-toxic | Active | – | –
O=c1cc(N2CCOCC2)oc2c(-c3ccccc3)cccc12 | – | – | – | – | – | – | – | – | – | – | Active | Active
